AHR activator: activates the human aryl hydrocarbon receptor | activation, % at 5 µM | AHR-responsive luciferase reporter cells, luminescence | P35869 | 2.5% of 320,000 active; in the data active = activation above about 47%;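 also: 0% = vehicle wells and 100% = reference agonist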
STAT3 act: increases IL-6 driven STAT3 reporter signal; 0.91% of 190,000 active; U3A cells, IL-6 STAT3-luciferase reporter, luminescence; 100% = signal with IL-6 EC80 alone; activation (% of control), % at 5.6 µM;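 active = activation above the screen-wide mean of compound activation plus 3 SD, cut at about 130% in these data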;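 also: 0% = background luminescence of wells with medium and substrate only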
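Test system: Human STAT1-deficient U3A cells with stable STAT3-luciferase reporter | Also added: Interleukin-6, 33 ng/mL | Timing: Compound pre-incubation 1 h before IL-6, then 6 h stimulation at 37 °C | Technique: Luciferase reporter luminescence | Read-out: Percent of IL-6-only median luminescence | Benchmarks: IL-6-only wells as 100% reference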
ABCB6 inh MLPCN: human ABCB6 transporter inhibition. K562-ABCB6 porphyrin accumulation, flow cytometry, 1 h; hits give low values. Q9NP58. fluorescence ratio to DMSO, % at 10 µM. 0.19% of 360,000 active. AID 602162;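 active = fluorescence ratio to DMSO below 75%, the collection mean minus 3 SD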;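 also: signal is porphyrin accumulated inside mitochondria; 100% equals median channel fluorescence of DMSO control wells; lower ratio means ABCB6 inhibition with less porphyrin fluorescence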
Target sequence (Q9NP58 whole entry, looked up): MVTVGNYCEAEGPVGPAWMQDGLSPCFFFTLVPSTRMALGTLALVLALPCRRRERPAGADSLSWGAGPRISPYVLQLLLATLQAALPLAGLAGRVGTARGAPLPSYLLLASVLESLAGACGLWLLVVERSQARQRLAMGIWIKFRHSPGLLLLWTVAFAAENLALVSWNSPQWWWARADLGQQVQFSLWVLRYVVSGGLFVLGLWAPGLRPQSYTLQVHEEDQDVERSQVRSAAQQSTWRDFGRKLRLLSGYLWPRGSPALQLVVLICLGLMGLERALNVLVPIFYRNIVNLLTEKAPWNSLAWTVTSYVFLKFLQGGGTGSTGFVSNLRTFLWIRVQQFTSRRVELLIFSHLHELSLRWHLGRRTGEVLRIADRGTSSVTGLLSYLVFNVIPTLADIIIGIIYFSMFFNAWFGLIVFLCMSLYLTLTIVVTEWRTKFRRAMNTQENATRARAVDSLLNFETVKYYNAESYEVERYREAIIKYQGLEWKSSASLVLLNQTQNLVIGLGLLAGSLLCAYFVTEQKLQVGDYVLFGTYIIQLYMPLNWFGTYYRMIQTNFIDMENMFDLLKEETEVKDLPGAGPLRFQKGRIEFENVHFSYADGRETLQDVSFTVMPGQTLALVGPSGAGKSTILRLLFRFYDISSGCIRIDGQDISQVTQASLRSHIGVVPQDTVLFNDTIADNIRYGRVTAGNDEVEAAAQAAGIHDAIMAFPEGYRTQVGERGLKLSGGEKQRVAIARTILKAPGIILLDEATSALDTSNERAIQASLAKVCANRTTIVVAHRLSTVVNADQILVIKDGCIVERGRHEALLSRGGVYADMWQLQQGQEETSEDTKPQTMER
FXN GAA850 act: increases GAA850 frataxin promoter reporter activity; activation, % at 6 µM; AID 540364; 0.56% of 360,000 active; HEK293 lucGAA850 FXN promoter luciferase reporter, 24 h; percent of 10 µM SAHA response;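 active = activation above the average of all compounds screened plus 3 SD, cutoff fixed separately per campaign, cut at about 7.5% in these data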;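 also: 0% = DMSO wells and 100% = 10 µM SAHA wells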
AHR act cf: human AHR activation, confirmation. human cells, AHR-responsive luciferase reporter, luminescence. 87% of 2,300 active. activation, % at 9 µM. shares compounds with AHR activator; in the data active = activation above about 49%;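 also: HepG2 hepatoma cells carrying a DRE-driven firefly luciferase reporter; 0% = vehicle wells and 100% = reference agonist wells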
PXR counter: PXR activation, counter-screen for AHR activators; shares compounds with AHR activator; cell-based PXR reporter, luciferase luminescence; activation, % at 11.6 µM; 88% of 2,300 active; AID 434939; in the data active = activation above about 11%;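 also: human hepatoma DPX-2 cells expressing full-length human PXR; 0% = DMSO and 100% = reference agonist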
Numbers without * were called inactive; nt = not tested or not shown. The list is not random: actives were taken first. Their share in the collection is about 3.3%.

SMILES	AHR activator	STAT3 act	ABCB6 inh MLPCN	FXN GAA850 act	AHR act cf	PXR counter
CN1CCN(c2nc(-c3ccc(Br)cc3)nnc2-c2ccccc2)CC1	131.8*	111.3	98.0	2.3	90.2*	48.8*
COc1cc(NC(=O)C/C(C)=N/NC(=O)C(OC)c2ccccc2)c(OC)cc1Cl (stereo not drawn)	105.2*	103.6	98.0	-0.3	24.0	10.1
Nc1ccc(-c2nc3c(ccc4ccccc43)[nH]2)cc1	83.0*	nt	101.0	-5.9	59.7*	9.6
Cn1c(SCC(=O)N/N=C/C=C\c2ccccc2[N+](=O)[O-])nc2ccccc21	108.2*	86.8	99.0	0.1	54.9*	81.0*
CCC(C)C(=O)Nc1nnc(-c2cccs2)s1 (stereo not drawn)	84.5*	98.7	93.0	4.7	81.2*	47.6*
C/C(=N\Nc1ccc([N+](=O)[O-])cc1[N+](=O)[O-])c1ccc(-n2nncc2C(C)(C)C)cc1	120.4*	111.8	96.0	0.5	77.8*	37.9*
O=C(NCc1ccc(Cl)cc1)C(=O)c1cn(CC(=O)N2CCOCC2)c2ccccc12	1.5	nt	97.0	2.5	nt	nt
CCN1C(=O)N[C@@H](CCc2ccccc2)C(C(C)=O)=C1C	1.4	nt	103.0	0.3	nt	nt
C/C(=N\NC(=O)CSc1nc(C)cc(C)n1)c1ccc([N+](=O)[O-])cc1	20.8	nt	100.0	-0.4	nt	nt
O=C(CC1Sc2ccccc2NC1=O)Nc1ccccc1[N+](=O)[O-] (stereo not drawn)	151.5*	96.1	99.0	3.2	111.2*	37.6*
CCN(CC)c1ccc(/C=N/NC(=O)C2CC2)cc1	85.3*	nt	104.0	-0.2	76.7*	44.2*
[O-]/[N+](=C\c1ccncc1)c1ccc(Br)cc1	123.1*	101.1	102.0	7.0	130.4*	16.3*
Cc1ccc(C(=O)Nc2ccccc2N2CCCCC2)cc1[N+](=O)[O-]	29.2	99.8	90.0	2.0	nt	nt
CN(C)S(=O)(=O)Oc1ccccc1C(=O)Nc1ccc(F)cc1F	124.3*	100.0	98.0	1.5	92.8*	154.4*
O=C(c1ccccn1)N1N=C2/C(=C/c3ccccc3)CCCC2C1c1ccccc1 (stereo not drawn)	111.7*	113.5	101.0	2.1	108.4*	65.5*
CSc1ccc(CNC(=O)C2Cc3cc(S(=O)(=O)N4CCCC4)ccc3N2C(C)=O)cc1 (stereo not drawn)	2.3	nt	97.0	-0.8	nt	nt
COC(=O)c1sccc1-c1ccc(C(=O)Nc2cccc(Cl)c2)o1	103.7*	114.3	98.0	8.3*	73.9*	24.7*
Cn1c(SCC(=O)NCCc2ccccc2)nc2c([nH]c3ccccc32)c1=O	118.2*	124.2	94.0	4.9	91.1*	114.7*
c1ccc(-c2nc3ccccc3c3nncn23)cc1	96.9*	101.8	93.0	3.5	123.1*	19.7*
Cc1[nH]c2ccccc2c1/C=N/NC(=O)Nc1ccccc1	94.7*	147.6*	97.0	4.7	136.1*	45.8*
C/C(=N\Nc1nc2ccccc2s1)c1ccc2c(c1)OCO2	89.8*	100.9	103.0	2.5	111.8*	31.4*
O=C(CN1C2=NCCN2c2ccccc21)c1ccc(Br)cc1	112.3*	113.8	99.0	-1.2	71.3*	20.9*
O=C(O)c1cc(S(=O)(=O)Nc2ccc3c(c2)OCCO3)c(Cl)cc1Cl	82.9*	86.9	99.0	-11.2	14.8	13.7*
Cc1nc(NC2=NCN(CCCN3CCOCC3)CN2)nc2c(C)cccc12	125.1*	183.4*	97.0	0.7	74.2*	nt
O=C(NCc1ccncc1)C12CC3CC(CC(C3)C1)C2	3.2	93.1	107.0	3.8	nt	nt
SMILES	AHR activator	STAT3 act	ABCB6 inh MLPCN	FXN GAA850 act	AHR act cf	PXR counter
COc1ccccc1CNC(=O)c1cnc2ccccn2c1=O	38.5	104.5	106.0	0.8	nt	nt
COC(=O)CC1c2ccccc2S(=O)(=O)N1Cc1ccccc1 (stereo not drawn)	4.7	nt	99.0	1.7	nt	nt
Cn1c(SCC(=O)N/N=C/C=C/c2ccccc2[N+](=O)[O-])nc2ccccc21	117.3*	98.2	100.0	0.0	55.6*	74.9*
Cc1cc(C)nc(N/N=C/c2ccccc2OCC(=O)O)n1	2.7	nt	97.0	1.8	nt	nt
Nc1cc2ccncc2c2ccccc12	44.8	nt	97.0	-5.8	nt	nt
COc1cc(Cl)c(C)cc1NC(=O)CN1C(=O)C2CC=CCC2C1=O (stereo not drawn)	5.8	nt	92.0	0.6	nt	nt
C=CCn1c(=NC(=O)c2ccc(S(=O)(=O)N3CCc4ccccc4C3)cc2)sc2cc(S(N)(=O)=O)ccc21	1.9	130.6	86.0	3.6	nt	nt
Clc1cc(Cl)c2nc(N3CCCC3)sc2c1	88.0*	100.8	96.0	2.0	95.5*	27.8*
Cc1c(C(=O)NCc2ccccn2)oc2c(Cl)cccc12	87.3*	nt	98.0	3.2	132.1*	50.1*
O=C(Nc1ccccc1N1CCN(C(=O)c2ccc(Cl)cc2)CC1)c1cccc([N+](=O)[O-])c1	127.0*	nt	105.0	-1.1	102.0*	87.0*
CCOc1cc2nc(-c3ccc(OC)c(OC)c3)nc(NCCCN3CCOCC3)c2cc1OC	101.1*	96.5	99.0	-2.9	119.5*	17.5*
CN(C(=O)c1cc([N+](=O)[O-])ccc1NCc1cccnc1)c1ccccc1	80.4*	nt	92.0	-0.2	72.2*	87.9*
COc1ccc(Cl)cc1NCCC(O)c1ccc(F)cc1 (stereo not drawn)	89.3*	nt	94.0	1.3	21.4	40.4*
COc1ccccc1C(=O)Nc1ccc(N2CCCCC2)cc1	87.6*	151.2*	136.0	3.2	99.2*	nt
CC(Cc1ccccn1)NC(=O)CCc1nnc(C2CCCCC2)o1 (stereo not drawn)	4.7	103.5	101.0	-0.7	nt	nt
O=C(Cn1cc2c(n1)CCCC2)NCc1cccc(Cl)c1	2.8	96.9	98.0	-2.8	nt	nt
O=C(Nc1ccccc1)C(=O)c1c[nH]c2ccccc12	102.0*	nt	94.0	3.1	129.0*	28.0*
O=C(N/N=C/c1cc2c(cc1Cl)OCO2)c1cccc(Br)c1	32.3	nt	96.0	3.3	nt	nt
COc1nc(-c2ccccc2)ncc1S(=O)(=O)c1ccccc1	2.5	90.3	93.0	2.4	nt	nt
CC1(C(=O)NCc2ccc(C(F)(F)F)cc2)CCN1Cc1ccc(-c2ccccc2)o1 (stereo not drawn)	nt	nt	93.0	2.9	nt	nt
COc1ccc(NC2=NCCCCC2)cc1	1.5	nt	102.0	-0.2	nt	nt
COc1c(C(=O)Nc2nccs2)ccc2ccccc12	84.3*	nt	96.0	3.2	149.1*	26.8*
CCn1c(SCC(=O)N/N=C/C=C\c2ccccc2[N+](=O)[O-])nc2ccccc21	33.2	85.6	85.0	-0.2	nt	nt
Cn1cc(SCC(=O)NC2CCCCC2)c2ccccc21	88.2*	nt	103.0	-1.3	6.3	108.3*
Nc1c2c(nc3ccccc13)N(c1ccccc1)CC2	142.7*	nt	102.0	-0.3	105.1*	22.3*
COc1cc(/C=C(\C#N)C(=O)Nc2ccccc2C(=O)O)cc(Cl)c1OC	0.4	111.3	103.0	-0.3	nt	nt
O=c1cc(O)c2c(=O)n(-c3ccccc3)c3c(c2o1)CCCCCC3	-2.2	94.2	102.0	-1.4	nt	nt
